# Screening data deposited in PubChem by several laboratories.
# FXIIa inh – blocks human coagulation factor XIIa protease activity; AID 800; 0.3% of 220,000 active; inhibition, % at 5 µM; P00748; purified FXIIa, Boc-QGR-AMC fluorogenic substrate, 2 h; in the data active = inhibition above about 40%;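 also: 0% = enzyme with no compound and 100% = blank without enzyme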
# EP2 antag – EP2 receptor (human) inhibition. C6 glioma cells expressing human EP2, cAMP TR-FRET; cells stimulated with saturating PGE2. inhibition, % at 25 µM. 0.52% of 260,000 active. AID 1422;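 active = percent inhibition above 40 after rounding to a whole number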;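 also: rat C6 glioma host cells with rolipram phosphodiesterase inhibitor present; the protocol text gives 20 µM as final concentration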
# thrombin 1536 – inhibitors of human thrombin; P00734; alpha-thrombin, Boc-VPR-AMC fluorogenic substrate cleavage; inhibition, % at 5 µM; 0.26% of 220,000 active; AID 1046;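 active = inhibition at or above 40%; inactive = inhibition below 40%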;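 also: 0% = enzyme with no compound and 100% = wells without enzyme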
#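 System: human alpha-thrombin protein; Compound dosing: one concentration per compound, 5 µM, with 0.2% DMSO; Timing: reaction at room temperature; Technique: AMC fluorescence, 355/460 nm; Controls: enzyme without compound as high, wells lacking enzyme as low.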
# EP2 modulator – modulators of human EP2 prostaglandin E2 receptor. P43116. EP2-expressing cells, cAMP HTRF FRET, PGE2 co-stimulation. induction, % at 25 µM. 0.83% of 260,000 active. AID 940;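 active = compounds whose cAMP rise, as percent of the full-agonist control response, exceeds 60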;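 also: rat C6 glioma line stably carrying human EP2 under a CMV promoter; the protocol text gives 20 µM as final concentration; 100% = response of wells given 1 µM PGE2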
# KLK5 inh – kallikrein 5 (human) inhibition. Q9Y337. recombinant hK5, fluorogenic AMC substrate cleavage. 0.59% of 210,000 active. inhibition, % at 5 µM;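 active = inhibition of 40% or more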;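 also: 0% = enzyme controls without compound and 100% = no-enzyme blanks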
# FXIa inh – blocks human coagulation factor XIa protease activity; P03951; purified FXIa, Boc-Glu-Ala-Arg-AMC fluorogenic substrate; inhibition, % at 5 µM; 0.14% of 220,000 active; AID 798;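 active = inhibition of at least 40%; inactive = inhibition below 40%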;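 also: fluorescence of freed AMC excited at 355 nm; 0% = enzyme without compound and 100% = no enzyme blank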
# Target sequence (P03951 19-387 limits assumed): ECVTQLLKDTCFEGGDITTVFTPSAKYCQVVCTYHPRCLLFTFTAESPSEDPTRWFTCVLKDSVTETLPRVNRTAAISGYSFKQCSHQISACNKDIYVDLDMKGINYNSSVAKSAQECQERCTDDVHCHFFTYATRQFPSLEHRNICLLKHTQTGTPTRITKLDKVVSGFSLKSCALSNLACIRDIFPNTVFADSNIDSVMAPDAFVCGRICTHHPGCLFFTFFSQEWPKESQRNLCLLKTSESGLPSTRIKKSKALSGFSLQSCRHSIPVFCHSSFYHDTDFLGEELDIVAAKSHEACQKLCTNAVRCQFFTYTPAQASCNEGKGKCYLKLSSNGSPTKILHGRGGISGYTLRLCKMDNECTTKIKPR
# Target sequence (P03951 388-625 limits assumed): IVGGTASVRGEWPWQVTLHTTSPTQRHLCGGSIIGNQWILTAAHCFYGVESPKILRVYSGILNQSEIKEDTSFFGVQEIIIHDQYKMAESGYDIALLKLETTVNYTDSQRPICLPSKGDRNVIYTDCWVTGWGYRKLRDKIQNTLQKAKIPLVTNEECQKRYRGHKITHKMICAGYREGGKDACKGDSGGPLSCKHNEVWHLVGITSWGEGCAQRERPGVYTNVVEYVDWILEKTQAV
# Starred values were filed as active, the others as inactive; x = not tested or not shown. An excerpt weighted towards active compounds, which were near 2.1% of everything screened.
SMILES,FXIIa inh,EP2 antag,thrombin 1536,EP2 modulator,KLK5 inh,FXIa inh
COc1ccc2cc(C3C(C#N)=C(N)OC(C)=C3C(C)=O)c(Cl)nc2c1 (stereo not given),32.6,0.1,27.2,-29.0,42.1*,21.1
CCN(CC)S(=O)(=O)c1ccc(C(=O)N2CCN(c3ccc(OC)cc3)CC2)cc1,x,11.5,x,29.1,x,x
CCOC(=O)C1(C)/C(=N/Nc2ccc(Cl)cc2)C(=O)C(=O)N1c1ccccc1 (stereo not given),12.9,3.0,2.5,61.2*,10.0,-16.4
Cc1nc(C)c(C(=O)NCCC(c2ccccc2)c2ccccc2)o1,-0.9,7.5,-3.1,-20.9,-10.4,-8.6
O=C(Cn1nc(C(F)F)cc1C(F)F)NNC(=S)Nc1ccc(F)cc1,-17.2,7.3,50.2*,12.2,-222.9,-3.5
CC(C)(C)c1cc(C(=O)N2CCC[C@H](C(=O)c3ccc4c(c3)OCO4)C2)n[nH]1,x,9.2,x,-65.6,x,x
Cc1ccccc1NC(=O)c1cccc(N2C(=O)C3C4CCC(C4)C3C2=O)c1 (stereo not given),21.2,2.5,20.5,11.2,42.9*,15.2
CC(=O)C1=C(O)C(=O)N(CCNCCO)C1c1ccccn1 (stereo not given),x,12.4,x,10.0,x,x
O=C(O)c1cc([N+](=O)[O-])ccc1NCc1ccccc1Cl,19.5,6.1,40.7*,-36.8,x,17.3
CC(=O)Nc1ccc(NC(=O)CSc2nccn2Cc2ccccc2)cc1,2.7,6.8,14.8,0.3,57.4*,4.5
O=C(NCCNC(=O)c1cc(OCC(F)(F)F)ccc1OCC(F)(F)F)Nc1ccc(Cl)cc1,19.4,4.8,5.7,-44.2,-11.0,1.9
COC(=O)NC1CSCC1OC(=O)CCN1C(=O)c2ccccc2C1=O (stereo not given),10.9,9.1,2.3,-5.8,-4.0,0.6
CCOc1ccc(OCC)c(NC(=O)CN2CCN(CC)CC2)c1,4.3,9.3,-2.0,2.9,-16.4,-1.8
O=C(c1cc(-c2ccc(Cl)cc2Cl)on1)N1CCc2ccccc2C1,x,5.5,x,-72.3,x,x
CC(C)C(=O)N1CCN(c2ccc(NC(=O)COc3ccccc3[N+](=O)[O-])cc2)CC1,x,44.3*,-7.8,-34.0,-4.4,-5.3
CS(=O)(=O)c1ccccc1C(=O)Nc1nc2ccccc2[nH]1,3.6,108.5*,-3.3,-1.7,2.1,8.3
Fc1ccccc1C1c2[nH]c3ccccc3c2CCN1Cc1ccoc1 (stereo not given),6.7,7.5,-5.0,64.4*,-0.9,-1.8
COc1ccc(C2C(C(=O)Nc3ccccc3OC)=C(C)NC3=C2C(=O)CCC3)cc1 (stereo not given),x,10.4,x,-3.8,x,x
O=C(c1nc2nc(-c3ccccc3)cc(C(F)(F)F)n2n1)N1CCCCC1,16.2,8.4,22.4,31.0,63.8*,12.7
CC(C)NC(=O)CSc1nnc(-c2ccco2)n1Cc1ccccc1,x,13.4,x,3.3,x,x
CCOC(=O)COc1cc([N+](=O)[O-])cc2cccnc12,9.1,10.4,-2.0,8.5,-0.5,-1.8
Cc1cc(N2C(=O)C(O)=C(C(=O)c3ccc(C)o3)C2c2cccs2)no1 (stereo not given),20.3,55.5*,2.1,52.0,3.0,14.7
COc1cccc2c1C(=O)c1c(O)c3c(c(O)c1C2=O)C[C@@](O)(C(=O)CO)C[C@H]3O[C@H]1C[C@@H](N)[C@H](O)[C@@H](C)O1.[W],x,39.8*,x,15.3,x,x
COc1ccc(/C=C/c2c(-c3cccc(C)c3)oc3ccc(N4CCOCC4)cc23)cc1,x,40.1*,x,x,x,x
CC[n+]1c(/C=C2/Sc3ccc(OC)cc3N2C)ccc2cc(OC)ccc21,x,123.2*,x,-103.4,x,x
SMILES,FXIIa inh,EP2 antag,thrombin 1536,EP2 modulator,KLK5 inh,FXIa inh
NC(=O)c1ccc(N2CCCC2)c(NC(=O)c2ncoc2-c2cccs2)c1,x,12.7,x,-51.8,x,x
O=C(C1CCN(c2ccc(N3CCOCC3)nn2)CC1)N1CCN(c2ccc(F)cc2)CC1,-9.7,7.3,-0.1,x,105.7*,-6.2
CC(=O)Nc1cccc(NC(=O)C2CCCN2C(=O)Nc2cccc(C)c2)c1 (stereo not given),11.0,7.6,14.5,9.2,40.7*,11.9
COCCN1CCN(c2c(C)c(C)nc3c(-c4cccs4)c(C)nn23)CC1,x,3.8,x,-30.5,x,x
COC(=O)CSc1nnc(-c2ccccc2OC)n1-c1ccc(C)cc1,29.8,13.4,46.3*,17.8,42.9*,7.4
CCc1ccc(NC(=O)COc2ccc(S(=O)(=O)N3CCCC3)cc2)cc1,x,9.2,x,18.4,x,x
CCOC(=O)C1CCN(C(c2cc3cccc(C)c3[nH]c2=O)c2nnnn2Cc2ccccc2)CC1 (stereo not given),x,22.7,x,8.8,x,x
Cc1ccc2cc(CN(Cc3cccnc3)C(=O)Nc3ccc(Cl)cc3)c(=O)[nH]c2c1,x,9.9,x,-92.8,x,x
COc1cc(/C=C/[N+](=O)[O-])ccc1OCc1cccc(C(=O)O)c1,17.3,9.8,26.0,-36.4,43.3*,21.4
Nc1nc2ccccc2n1C(=O)c1ccco1,-2.9,8.1,44.3*,13.7,41.1*,5.0
COC(=O)c1[nH]c(C)c(/C(O)=C2\C(=O)C(=O)N(CCN(C)C)C2c2cc(OC)ccc2OC)c1C (stereo not given),18.5,-1.1,4.3,18.4,-16.2,2.1
COc1ccc2c(c1)c1c(C)c3cnccc3c(C)c1n2CCCN,x,48.5*,x,32.2,x,x
COc1ccc(CN(C)CC(=O)Nc2ccccc2-c2ccccc2)c(OC)c1,1.0,1.4,-6.8,12.6,-4.9,-4.3
COc1ccc(C(=O)CSc2nc3c(C)c(C)ccc3cc2C#N)cc1OC,x,50.2*,x,33.3,x,x
CC1CCN(C(=O)CSc2nc(COc3ccccc3)nc3ccccc23)CC1,x,8.9,x,80.5*,x,x
COc1ccc(-c2oc3ccc(N4CCOCC4)cc3c2C#CC2(O)CCCCC2)cc1,x,8.1,x,x,x,x
COc1ccc(-c2cc(C(F)F)n3ncc(C(=O)N4CCCCC4C)c3n2)cc1 (stereo not given),x,15.6,x,-83.8,x,x
CN1CCN(C(c2ccc(N(C)C)cc2)c2nnnn2C2CCCC2)CC1 (stereo not given),x,5.8,x,-9.4,x,x
O=C(O)c1cc(-c2ccccc2)nc2nc(N3CCCCC3)sc12,-12.4,7.0,-3.4,9.6,-26.7,-7.4
Nc1ccc(-c2nc3ccc(C(=O)O)cc3s2)cc1,-87.9,7.4,-37.6,-19.3,-88.5,-30.3
C=CCOc1c(Br)cc(/C=N/O)cc1OCC,7.5,2.3,-2.2,31.4,-4.0,7.0
CCCOc1ccc(/C=N/NC(=O)C2CCCN2S(=O)(=O)c2ccc(Cl)cc2)cc1 (stereo not given),25.7,15.7,13.6,1.8,49.4*,14.1
CC(C)NCC(O)COCc1ccc(Cl)cc1 (stereo not given),-14.4,4.9,-4.4,-5.9,7.1,-12.9
CCOC(=O)c1c(NC(=O)c2ccc(Cl)s2)sc(C)c1C,x,13.2,x,x,x,x
COc1cc(CN2CCC(O)(c3ccccc3OC)CC2)ccc1OCC(N)=O,x,9.3,x,-33.3,x,x
O=C(Cc1cc(=O)oc2cc(O)ccc12)NCC1CCC(C(=O)O)CC1 (stereo not given),-57.3,11.5,-24.2,64.1*,-62.4,-30.2
CC(C)CSc1nc(N2CCOCC2)c2c(c1C#N)CC(C)(C)SC2,15.5,8.7,1.4,57.8,-13.8,-3.1
O=[N+]([O-])c1ccc(Sc2cccc[n+]2[O-])c2nonc12,5.2,116.0*,-1.3,-47.5,2.9,-7.5
c1ccc(-c2c(-c3ccccc3)n(Cc3ccco3)c3ncnc(NCCCn4ccnc4)c23)cc1,8.0,48.7*,0.6,-20.9,14.6,1.0
Cc1cc(C)c2nc(C(F)(F)F)nc(N3CCN(C(=O)c4ccco4)CC3)c2c1,2.4,4.1,-5.5,38.9,-16.1,-8.5
